Results on two molecules are retold here after ChEMBL document CHEMBL2331187, “Efficient synthesis of 3H,3'H-spiro[benzofuran-2,1'-isobenzofuran]-3,3'-dione as novel skeletons specifically for influenza virus type B inhibition” (Eur J Med Chem, 2013).

Data set [1] in a line: Selectivity ratio of CC50 for MDCK cells to EC50 for Influenza B virus (B/Taiwan/2/62). Format: ADME, cell-based. To be noted: dog, read-out: Ratio CC50/EC50. The method, boiled down:
(§1)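 Confluent MDCK monolayers were mock-infected or infected with about 50-100 PFU of influenza virus per well. At read-out the medium was removed and cells were stained with fluorescein diacetate in PBS for 20 min at 35 °C. Fluorescence was read at ex 485/em 538 nm. CC50 and EC50 were derived from the fluorescence, and the selectivity index was taken as CC50/EC50.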

The nature of data set [2]: Cytotoxicity against african green monkey Vero cells by MTT assay. The data set is classed as cell-based. To be noted: chlorocebus sabaeus. The method, boiled down: (§2)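 MTT-based CPE assay in Vero cells with HSV-1 strain F or HSV-2 strain MS. CC50 is the concentration that reduces viability of uninfected Vero cells by 50%. EC50 is the concentration that improves viability of HSV-infected cells by 50%.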
For orientation: Tetrazolium dyes change colour on reduction, which living cells bring about.

Data set [3] can be described thus: Cytotoxicity against MDCK cells after 3 days by fluorescein diacetate-based fluorimetric analysis. Format: cell-based, Canis lupus familiaris. To be noted: dog. The method, boiled down:
as §1

In data set [4] the test system is Human alphaherpesvirus 2. Description: Antiviral activity against Herpes simplex virus 2 MS infected in Vero cells assessed as inhibition of virus-induced cytopathogenicity by MTT assay. Format: functional, organism-based. To be noted: Human alphaherpesvirus 2, MS. The method, boiled down: as §2
A short description of data set [5]: Selectivity ratio of CC50 for MDCK cells to EC50 for Influenza B virus (B/Brisbane/60/2008). The data set is classed as ADME, cell-based. The conditions noted are these: dog, read-out: Ratio CC50/EC50. The procedure, abridged:
as §1

Data set [6] relates to Influenza A virus. As to the kind of experiment: Antiviral activity against Influenza A virus (A/Taiwan/1/1986(H1N1)) infected in MDCK cells assessed as inhibition of virus-induced cytopathogenicity at 1 hr post-infection measured after 3 days by fluorescein-diacetate based fluorimetric analysis. The data set is classed as functional, organism-based. The method, boiled down: as §1
(Cytopathic effects are the visible damage that an infection or toxin causes in cultured cells.)

Data set [7] in a line: Selectivity ratio of CC50 for MDCK cells to EC50 for Influenza B virus (B/Panama/45/1990). To be noted: dog, read-out: Ratio CC50/EC50. Format: ADME, cell-based. The procedure, abridged: as §1
Data set [8] deals with Influenza B virus. Description: Antiviral activity against Influenza B virus (B/Brisbane/60/2008) infected in MDCK cells assessed as inhibition of virus-induced cytopathogenicity at 1 hr post-infection measured after 3 days by fluorescein-diacetate based fluorimetric analysis. Format: functional, cell-based. The conditions noted are these: B/Brisbane/60/2008, MDCK. The procedure, abridged:
as §1

A short description of data set [9]: Selectivity ratio of CC50 for MDCK cells to EC50 for Influenza B virus (B/Lee/40). The data set is classed as ADME, cell-based. To be noted: dog, read-out: Ratio CC50/EC50. The method, boiled down:
as §1

Data set [10] concerns Influenza B virus. Description: Antiviral activity against Influenza B virus (B/Taiwan/2/62) infected in MDCK cells assessed as inhibition of virus-induced cytopathogenicity at 1 hr post-infection measured after 3 days by fluorescein-diacetate based fluorimetric analysis. Format: functional, organism-based. The method, boiled down:
as §1

Data set [11] deals with Human immunodeficiency virus 2. As to the kind of experiment: Antiviral activity against Human immunodeficiency virus 2 ROD infected in MT4 cells assessed as inhibition of virus-induced cytopathogenicity by MTT assay. The data set is classed as functional, organism-based. The conditions noted are these: Human immunodeficiency virus 2, ISOLATE ROD. The procedure, abridged: (§3)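 MTT-based CPE assay in MT4 cells. CC50 is the concentration that reduces viability of uninfected MT4 cells by 50%. EC50 is the concentration that improves viability of HIV-infected cells by 50%.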

The subject of data set [12] is Human immunodeficiency virus 1. Description: Antiviral activity against Human immunodeficiency virus 1 3B infected in MT4 cells assessed as inhibition of virus-induced cytopathogenicity by MTT assay. The data set is classed as functional, organism-based. The procedure, abridged: as §3
For data set [13], the system named is Influenza B virus. As to the kind of experiment: Antiviral activity against Influenza B virus (B/Lee/40) infected in MDCK cells assessed as inhibition of virus-induced cytopathogenicity at 1 hr post-infection measured after 3 days by fluorescein-diacetate based fluorimetric analysis. Format: functional, organism-based. The conditions noted are these: B/Lee/1940, MDCK. The procedure, abridged: as §1

The test system of data set [14] is Human alphaherpesvirus 1. As to the kind of experiment: Antiviral activity against Herpes simplex virus 1 F infected in Vero cells assessed as inhibition of virus-induced cytopathogenicity by MTT assay. The data set is classed as functional, organism-based. To be noted: Human alphaherpesvirus 1, strain F. The procedure, abridged:
as §2

Data set [15] in a line: Cytotoxicity against human MT4 cells by MTT assay. The data set is classed as cell-based. The method, boiled down: as §3
Data set [16] deals with Influenza B virus. As to the kind of experiment: Antiviral activity against Influenza B virus (B/Panama/45/1990) infected in MDCK cells assessed as inhibition of virus-induced cytopathogenicity at 1 hr post-infection measured after 3 days by fluorescein-diacetate based fluorimetric analysis. Format: functional, cell-based. The conditions noted are these: B/Panama/45/1990, MDCK. The procedure, abridged:
as §1

Data set [17] relates to MDCK. As to the kind of experiment: Cytotoxicity against MDCK cells assessed as cell death at 500 uM after 3 days by fluorescein diacetate-based fluorimetric analysis. On the set-up: species or system Canis lupus familiaris. The conditions noted are these: dog, 72 h.

For orientation: CC50 means the concentration giving 50% cytotoxicity. One may read the EC50 as the concentration that produces a half-maximal response. As to `Cc1cc2c(cc1C)C(=O)C1(OC(=O)c3ccccc31)O2` (stereo unspecified), the selectivity ratio was 30 in [1], 30 in [5], over 15 in [7] and 30 in [9]. Besides, the CC50 stood at 312 µM in data set [2] and 158 µM in data set [15]. In addition, the cytotoxic concentration (CC50) at 72 h in data set [3] is over 500 µM. In addition, the EC50 is over 312 µM in data set [4]; 23.4 µM in data set [6]; 4.8 µM in data set [8]; 3.6 µM in data set [10]; over 158 µM in data set [11]; over 158 µM in data set [12]. The EC50 was 16.1 µM in [13], over 312 µM in data set [14] and 3 µM in [16].
Turning to `O=C1OC2(Oc3cc(F)ccc3C2=O)c2ccccc21` (stereo unspecified), the CC50 at 72 h in data set [3] was over 500 µM. Moreover, the EC50 in [6] was found to be 100 µM; in data set [16] it was 8.2 µM. For the same molecule, in data set [7], the selectivity ratio was over 15. For the same molecule, in [17], the Activity was over 20%.
